Sampled rows, rich in hits. Any-hit rate of the full collection: about 6.4%.
CHOP inh – inhibitors of CHOP induction in ER stress response; inhibition, % at 10 µM; CHO-K1 CHOP-promoter luciferase, tunicamycin-induced, 15-18 h; 220,000 compounds, 3.8% hits;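 active = compounds that reduced the stress-induced luciferase reporter signal by more than about 70% of percent inhibition, limit read from the data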;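 note: 0% = tunicamycin plus vehicle and 100% = wells without tunicamycin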
GRIN3A LBD mod – modulates the human NR3A ligand-binding domain. Tm shift relative to glycine control, % at 25 µM. 340,000 compounds, 2.5% hits. NR3A LBD differential scanning fluorimetry, Tm shift; 0% = protein alone, 100% = glycine-bound protein. AID 1259313;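 active = melting temperature shift of at least 10% of the positive control shift, at one fixed dose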
EBV gp42 inh – blocks Epstein-Barr virus glycoprotein 42 binding; Q1HVG2; Fluorescence polarization binding assay, mP read-out; inhibition, % (tested at 21.74 µM); 220,000 compounds, 0.42% hits; AID 1085; in the data active = inhibition above about 50%
Target sequence (Q1HVG2 whole entry, looked up): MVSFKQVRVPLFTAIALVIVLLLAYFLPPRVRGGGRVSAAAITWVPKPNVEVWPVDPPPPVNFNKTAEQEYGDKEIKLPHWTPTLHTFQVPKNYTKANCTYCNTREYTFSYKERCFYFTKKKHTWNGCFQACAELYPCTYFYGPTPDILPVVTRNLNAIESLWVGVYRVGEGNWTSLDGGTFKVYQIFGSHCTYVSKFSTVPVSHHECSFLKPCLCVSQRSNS
WT yeast gro inh – growth inhibition of WT yeast, mitochondrial fusion screen. mitochondrial fusion phenotypic screen, WT strain. inhibition, % at 10 µM. 190,000 compounds, 2.1% hits. AID 1362; in the data active = inhibition above about 58%; tested in S. cerevisiae
TbMetRS inhib – Trypanosoma brucei MetRS inhibition; purified T. brucei MetRS, ATP depletion, Kinase-Glo luminescence; inhibition, % at 11.9 µM; 360,000 compounds, 0.4% hits; AID 624268;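 active = inhibition above a per-plate cutoff of the control wells' mean inhibition plus 3 SD, cut at about 5.5% in these data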;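 note: 0% = DMSO wells median and 100% = median of wells with control inhibitor compound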
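Material: parasite MetRS enzyme / Replication: singlicate, one well per compound / Signal: luminescence of leftover ATP / Schedule: 2 h aminoacylation at 25 °C after 15 min preincubation / Medium: HEPES-MgCl2-KCl buffer plus DTT, spermine, BSA, pyrophosphatase / Doses: 11.9 µM single point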
MPTP block – permeability transition pore inhibition. isolated mouse mitochondria, Ca2+ swelling absorbance, 30 min. inhibition, % at 10 µM. 360,000 compounds, 1.4% hits;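 active = inhibition of 50% or more, scaled per plate between neutral and stimulator controls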;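 note: 0% = DMSO wells given calcium and 100% = 1 mM EGTA wells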
Tb MetRS conf – Trypanosoma brucei MetRS inhibition confirmed | shares compounds with TbMetRS inhib | T. brucei MetRS enzyme, luminescence (ATP depletion) | inhibition, % at 11.9 µM | 1,400 compounds, 93% hits | AID 624412; in the data active = inhibition above about 7%
Jurkat cytotox – Jurkat T cell cytotoxicity for MetRS hits. shares compounds with TbMetRS inhib. Jurkat cells viability, ATP luminescence. inhibition, % at 8.3 µM. 1,400 compounds, 12% hits. AID 624413; in the data active = inhibition above about 15%;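 note: 0% = vehicle and 100% = reference inhibitor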
Tb MetRS inh FP – orthogonal test for Trypanosoma brucei MetRS inhibitors; shares compounds with TbMetRS inhib; purified T. brucei MetRS, fluorescence polarization; inhibition, % at 11.9 µM; 1,400 compounds, 44% hits; AID 651607; in the data active = inhibition above about 17%;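 note: 0% = vehicle wells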
Numbers without * were called inactive; · = no result given.

SMILES	CHOP inh	GRIN3A LBD mod	EBV gp42 inh	WT yeast gro inh	TbMetRS inhib	MPTP block	Tb MetRS conf	Jurkat cytotox	Tb MetRS inh FP
NS(=O)(=O)c1cccc(NC(=O)CSc2nc3ccccc3[nH]2)c1	9.7	0.3	-13.1	·	7.8*	1.5	16.0*	2.5	9.6
Cc1nc(SCC(=O)NC(C)c2ccccc2)c2oc3ccccc3c2n1 (stereo not drawn)	6.0	-1.1	-0.6	1.5	0.2	13.2	·	·	·
O=C(NCc1nc2ccccc2[nH]1)C1=C[C@H](c2ccc3c(c2)OCO3)C[C@H](OCc2ccc(CO)cc2)O1	59.5	-2.5	1.8	6.4	53.9*	0.1	89.9*	-5.2	60.3*
O=C(c1ccc([N+](=O)[O-])s1)N1CCCc2ccccc21	·	-0.1	·	·	-0.7	-0.1	·	·	·
Cc1ccc(C(=O)CNc2cccc(Cl)c2)cc1	-39.3	1.9	-14.7	10.7	0.7	0.6	·	·	·
O=C(CCC(=O)N1CCOc2ccc(Cl)cc21)NCCCN1CCC(Cc2ccccc2)CC1	·	-10.6	·	·	-0.4	3.9	·	·	·
O=c1c(Cc2ccc(Cl)cc2Cl)c(O)ccn1CCCN1CCOCC1	-1.1	0.3	-3.2	-2.6	32.5*	-2.5	51.4*	-2.6	20.1*
Cc1cccc(C(=O)N/N=C/c2ccccn2)c1	6.7	5.1	4.1	-2.6	-0.1	-0.9	·	·	·
COc1ccc(-c2nc3ncccn3c2Nc2ccccc2)cc1	-17.3	0.4	-23.1	-10.5	-1.1	0.2	·	·	·
CCn1c(COc2ccc(C)cc2)nnc1SCc1nc2ccccc2[nH]1	40.0	0.5	-13.1	29.7	15.3*	-0.1	19.8*	10.7	7.5
Cc1ccc(S(=O)(=O)NCCNC(=O)c2cc(OCC(F)(F)F)ccc2OCC(F)(F)F)cc1	44.7	2.6	-2.7	11.1	1.1	4.1	·	·	·
CC(=O)Nc1ccc(S(=O)(=O)N2CCC(C(=O)c3ccc(Cl)cc3)CC2)cc1	·	-17.0	·	·	-0.9	1.2	·	·	·
COc1ccc(OCc2cc(C(=O)N(C)C3CCOC3)no2)c(Cl)c1 (stereo not drawn)	·	2.2	·	·	0.2	-0.9	·	·	·
Cc1ccc(C(=O)NC2CCN(C(=O)NC3CCCCC3)CC2)cc1	6.6	0.0	1.8	12.8	-0.1	0.4	·	·	·
COc1ccc2[nH]cc(C(=O)CN3CCN(C(=O)c4ccco4)CC3)c2c1	47.1	-0.2	-15.0	6.5	6.4*	3.2	3.6	-5.1	-4.3
CC(C)(C)[C@H]1C=C(C(=O)NCc2nc3ccccc3[nH]2)O[C@@H](OCc2ccc(CO)cc2)C1	13.1	-7.0	-18.8	·	62.5*	1.7	86.8*	6.7	60.8*
CCOc1cc(/C=N/O)ccc1OS(=O)(=O)c1ccc(C)cc1	55.2	-5.8	-9.6	-26.8	-0.5	-4.3	·	·	·
Cc1cc(NC(=O)CCc2ccc(C)o2)no1	-2.3	0.1	-7.6	-23.6	-2.2	0.3	·	·	·
O=C(NCCC1=CCCCC1)c1ccc(-n2cncn2)c([N+](=O)[O-])c1	·	-1.2	·	·	14.7*	-0.3	32.5*	-1.2	19.8*
Cc1ccc(-c2nc(Nc3ccc(N4CCOCC4)cc3)c3ccccc3n2)cc1	-1.3	6.6	-15.0	·	-0.7	1.3	·	·	·
COc1nccnc1NS(=O)(=O)c1ccc(N=Cc2c(C)[nH]n(-c3ccc(Cl)cc3)c2=O)cc1	19.0	·	-5.4	6.7	·	·	·	·	·
Nc1nnc(COc2ccc(Br)cc2Br)s1	-56.5	3.8	-19.3	7.8	21.3*	-0.1	42.4*	4.3	20.5*
Nc1cc2nc[nH]c2cc1N	-24.5	0.7	-18.7	1.7	6.3*	0.6	10.0*	-7.1	3.8
CC(C)[C@H](NC(=O)[C@@H]1CSC2c3ccccc3C(=O)N21)C(=O)NCC1CCCO1 (stereo partly drawn)	·	1.5	·	·	-0.1	-1.5	·	·	·
COC(=O)c1oc2ccc(OC)cc2c1N	19.3	-5.1	-26.0	1.5	-0.7	-0.5	·	·	·
SMILES	CHOP inh	GRIN3A LBD mod	EBV gp42 inh	WT yeast gro inh	TbMetRS inhib	MPTP block	Tb MetRS conf	Jurkat cytotox	Tb MetRS inh FP
Clc1ccc2nc(COc3ccccc3)[nH]c2c1	·	-16.2	·	·	11.7*	0.9	24.2*	50.5*	20.6*
CCCCCCCCCC1NC(C(=O)O)Cc2c1[nH]c1ccccc21 (stereo not drawn)	·	·	·	·	70.3*	0.1	93.0*	-5.7	73.6*
O=C(Nc1nc2c(s1)CCCC2)C1CCCN1C(=O)c1cccs1 (stereo not drawn)	17.3	3.8	-19.6	5.7	5.9*	5.7	2.7	-6.6	5.5
COC(=O)c1nnn(CC(=O)NC(=O)Nc2ccccc2)c1C(=O)OC	20.1	-1.5	-6.7	-9.7	6.2*	-0.4	15.4*	-7.0	2.7
CCOc1cc(/C=C2\SC(=S)N(NS(=O)(=O)c3ccc(C)cc3)C2=O)ccc1O	·	-4.8	·	·	5.8*	19.3	11.1*	-4.3	31.9*
O=C(CSc1nc2ccccc2[nH]1)NCc1ccc2c(c1)OCO2	12.8	-6.0	0.1	-6.6	28.4*	1.5	43.0*	1.2	19.7*
Clc1ccc(OCc2cn3cccnc3n2)c2ncccc12	18.5	1.4	-6.8	-2.0	-1.8	-1.5	·	·	·
CCOC(=O)Nc1ccc2c(COC(=O)CN(C)S(=O)(=O)c3ccc(C)cc3)cc(=O)oc2c1	·	2.4	·	·	0.0	1.0	·	·	·
O=C(CSCc1ccccc1)Nc1cccc(C(=O)Nc2ccc(C(=O)O)cc2)c1	7.8	-6.7	0.8	42.2	-1.1	-0.3	·	·	·
CCCOc1ccc(/C=C/C(=O)Nc2ccc([N+](=O)[O-])cc2C)cc1OC	60.5	-1.6	-5.2	8.6	-0.4	13.3	·	·	·
Cc1c(/C=N\NC(=O)c2csc3ccccc23)cnn1C	-34.5	0.4	-14.2	31.4	-1.5	-1.0	·	·	·
CN(C)S(=O)(=O)c1cccc(NC(=O)c2ccc(-n3cncn3)c([N+](=O)[O-])c2)c1	·	-1.1	·	·	43.2*	-0.8	78.3*	4.9	49.8*
CC(CCc1ccccc1)NC(=O)c1ccc(-n2cncn2)c([N+](=O)[O-])c1 (stereo not drawn)	·	-0.3	·	·	25.6*	-0.7	54.9*	5.1	30.7*
CC(=O)c1cccc(NC(=O)CSc2nnc(C(C)N(C)C)n2Cc2ccccc2)c1 (stereo not drawn)	·	4.7	·	·	5.6*	-1.1	2.0	3.4	-3.3
C/C(=N\Nc1nc2ccccc2[nH]1)c1ccc2c(c1)OCO2	0.7	0.4	8.3	16.3	7.3*	-0.6	8.8*	0.1	18.2*
Cc1ccccc1N(CC(=O)N/N=C/c1ccc(N(C)C)cc1)C(=O)c1ccccc1	19.7	-3.6	-25.7	0.9	-1.5	1.9	·	·	·

Screens as filed in PubChem BioAssay.
